hIAP act: human IAP activators, primary screen, biochemical, luminescence, uHTS; Intestinal-type alkaline phosphatase (Homo sapiens), P09923; purified human IAP, CDP-Star luminescence, 30 min; active compounds read high; 1 = vehicle-only enzyme, 0 = enzyme-free background; activation factor at 10 µM; 330,000 tested, 0.16% active;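 active = activation factor of the enzyme at least 2-fold when tested at 20 µM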
Target sequence (P09923 whole entry, looked up): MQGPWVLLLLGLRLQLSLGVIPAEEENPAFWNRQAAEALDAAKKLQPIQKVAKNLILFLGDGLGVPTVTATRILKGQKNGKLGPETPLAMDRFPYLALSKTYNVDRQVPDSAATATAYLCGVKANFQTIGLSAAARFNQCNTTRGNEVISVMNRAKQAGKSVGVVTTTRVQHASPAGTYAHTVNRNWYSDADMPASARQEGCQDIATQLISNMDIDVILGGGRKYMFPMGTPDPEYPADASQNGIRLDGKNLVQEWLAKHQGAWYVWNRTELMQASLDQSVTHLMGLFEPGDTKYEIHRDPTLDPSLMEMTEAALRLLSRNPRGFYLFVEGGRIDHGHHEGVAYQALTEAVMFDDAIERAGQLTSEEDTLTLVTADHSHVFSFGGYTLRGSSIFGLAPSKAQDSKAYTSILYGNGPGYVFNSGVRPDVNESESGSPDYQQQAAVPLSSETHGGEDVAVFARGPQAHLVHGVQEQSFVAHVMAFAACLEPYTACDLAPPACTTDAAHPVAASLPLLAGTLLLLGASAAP
mIAP block: inhibitors of mouse IAP, primary screen, biochemical, luminescence, uHTS; intestinal alkaline phosphatase [Mus musculus]; purified mouse IAP, CDP-Star luminescence, 30 min; inhibition, % at 10 µM; 330,000 tested, 0.2% active; AID 2806, 2010;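 active = inhibition of at least 40% at 10 µM in the primary screen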;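 note: plate controls were DMSO with enzyme for no effect and no enzyme wells for full effect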
mIAP act: activators of mouse IAP, primary screen, biochemical, luminescence, uHTS. intestinal alkaline phosphatase [Mus musculus]. muIAP, CDP-Star luminescence, 30 min; active compounds read high; 1 = vehicle-only enzyme signal, 0 = enzyme-free wells. 330,000 tested, 0.24% active. activation factor at 10 µM;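 active = activation factor of at least 2 at 20 µM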
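also added = chemiluminescent substrate CDP-Star | test system = mouse IAP enzyme | signal = chemiluminescence readout | compound = DMSO-dissolved test compounds | incubation = 30 min at room temperature | benchmarks = DMSO wells, no-enzyme wells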
bIAP inhibitor: bovine intestinal alkaline phosphatase inhibitors, primary screen, selectivity assay for TNAP inhibitor project, biochemical, bovine IAP, CDP-star luminescence; alkaline phosphatase, intestinal [Bos taurus]; purified bovine IAP, 30 min; inhibition, % at 20 µM; 190,000 tested, under 10 active; AID 1019, 2008;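 active = over 50% inhibition of intestinal alkaline phosphatase at 20 µM in the single-dose screen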
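Incubation: 30 min reaction at room temperature / Material: purified bovine intestinal alkaline phosphatase (IAP) enzyme / Input: enzyme at 1/65,000,000 dilution / Dosing: 20 µM single dose / Signal: CDP-star luminescence signal / Reagent: CDP-star chemiluminescent phosphatase substrate, 30 µM final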
hIAP inh: human IAP inhibitors, primary screen, biochemical, luminescence, uHTS. Intestinal-type alkaline phosphatase (Homo sapiens), P09923. purified IAP, CDP-Star luminescence, 30 min. 330,000 tested, 0.12% active. inhibition, % at 10 µM;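 active = inhibition reaching a set limit with compound at 10 µM in the primary screen, cut at about 35% in these data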;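 note: plate controls were DMSO wells with enzyme for no effect and no-enzyme buffer wells for full effect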
bIAP activator: bovine intestinal alkaline phosphatase activators, primary screen, biochemical, bovine IAP, CDP-star luminescence | alkaline phosphatase, intestinal [Bos taurus] | purified bovine IAP, 30 min; active compounds read high; fold of DMSO-control signal, blank-subtracted | activation factor at 20 µM | 200,000 tested, 0.17% active;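 active = activation factor of 2 or more at 20 µM, a signal rise over negative controls twice the positive control's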
hIAP act conf: human IAP activators, confirmation, biochemical, luminescence, single concentration, uHTS hits. AID 434926, 2010. purified IAP, CDP-Star luminescence, 30 min; active compounds read low. 880 tested, 10% active. shares compounds with hIAP act. activation (%Activity, negative = activation), % at 8.3 µM;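 active = at least twofold enzyme activation in any of six single-dose repeats, which the averaged readout prints as negative percent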
Active calls of the source: *; · = no result given. Compounds with a hit are over-represented: about 0.72% of the library has one in this group of screens.

SMILES	hIAP act	mIAP block	mIAP act	bIAP inhibitor	hIAP inh	bIAP activator	hIAP act conf
O=C(O)c1ccc(N2CCCCS2(=O)=O)cc1	1.11	-2.2	1.02	8.8	-11.0	0.9	·
Nc1nc(NCCCN2CCOCC2)nc(Nc2cccc(F)c2)c1[N+](=O)[O-]	0.639	11.9	0.881	·	36.1*	·	-18.1
CC1=C/C(=C\C=C(C#N)C#N)N(C)c2ccccc21	0.638	24.3	0.757	·	36.2*	·	4.2
O=C1CC(c2ccc(O)cc2)Oc2cc(O)cc(O)c21 (stereo not given)	1.02	-1.4	1.01	-12.7	-2.5	1.1	·
COc1cc(/C=C/C(=O)OCC(=O)NCc2ccc(F)cc2)ccc1O	1.16	0.3	0.997	·	-16.1	·	·
Cc1c(Cl)cccc1NC(=O)NC1CCCCC1	0.914	-13.5	1.14	39.0	8.6	0.6	·
COc1ccc(S(=O)(=O)N(C)C)cc1NC(=O)CCCSc1ccccc1	0.981	-1.3	1.01	·	1.9	·	·
NC1=NN=C(N2N=C(c3ccc(Br)cc3)CC2(O)C(F)(F)F)n2ncnc2C1 (stereo not given)	2.62*	4.6	0.954	-7.8	-162.5	1.1	3.7
COc1ccc(C2=NN(C3=NN=C(N)Cc4ncnn43)C(O)(C(F)(F)F)C2)cc1 (stereo not given)	2.6*	13.6	0.864	-71.6	-159.5	1.7	42.0
C[n+]1c(/C=C/c2ccc(O)cc2)ccc2ccccc21	0.555	28.0	0.72	·	44.5*	·	4.1
Nc1c(N)c2ccccc2oc1=O	0.998	-2.9	1.03	4.0	0.2	1	·
O=S(=O)(c1ccccc1)N1CCCC1c1cccs1 (stereo not given)	0.47	5.3	0.947	·	53.0*	·	-171.6*
C=CCNC(=S)NNC(=O)c1ccco1	1.37	9.9	0.901	-25.6	-37.2	1.3	·
CN(C)C(=O)CCc1ccc2c3c([nH]c2c1)[C@]1(CCc2ccccc2)[C@@H](C(=O)N2CCCCC2)C[C@H](CC(=O)NCCCn2ccnc2)C(=O)N1CC3	·	-20.4	1.2	·	·	·	·
CCCCCCCCn1ccc(=N)cc1	0.975	-4.7	1.05	·	2.5	·	·
c1ccc(-c2nnc(CN3CCC4(CC3)OCCO4)o2)cc1	0.587	4.2	0.958	6.6	41.3*	0.9	29.7
CC(C)(C)OC(=O)N1CCN(C(=O)c2[nH]cnc2C(=O)Nc2nccs2)CC1	2.22*	1.1	0.989	·	-121.8	·	-27.6
O=c1c(O[C@@H]2O[C@H](CO)C(O)C2O)c(-c2ccc(O)c(O)c2)oc2cc(O)cc(O)c12 (stereo not given in full)	0.409	38.2	0.618	·	59.1*	·	4.3
c1ccc(COc2ccc(Nc3ncnc4nc[nH]c34)cc2)cc1	2.44*	-9.3	1.09	-26.0	-144.2	1.3	-22.5
Cc1cc(OCC(=O)NNC(=O)c2cnccn2)cc(C)c1Cl	2.06*	7.3	0.927	·	-106.1	·	-54.9
COc1cccc2c1cc1c(=O)n(CC(=O)NCCCN3CCN(C)CC3)nc(C)n12	0.568	3.0	0.97	·	43.2*	·	0.3
COCCN1C(=O)C(=O)/C(=C(/O)c2ccc(C)cc2)C1c1ccccn1 (stereo not given)	1.07	-15.5	1.16	-8.2	-7.2	1.1	·
CN(CC(=O)Nc1ccccc1Br)C(=O)CNC(=O)c1ccc(Oc2ccccc2)cc1	0.649	5.1	0.949	·	35.1*	·	-1.9
O=c1c(OC2OC(CO)C(O)C(O)C2O)c(-c2ccc(O)c(O)c2)oc2cc(O)cc(O)c12 (stereo not given)	0.442	14.2	0.858	18.2	55.8*	0.8	-42.7
O=C(NC1CCCC1)c1ccc2c(c1)N(Cc1ccc(F)cc1)CCS2	0.614	-14.0	1.14	·	38.6*	·	-67.1
SMILES	hIAP act	mIAP block	mIAP act	bIAP inhibitor	hIAP inh	bIAP activator	hIAP act conf
CCc1ccc(C(=O)NNC(=O)CCc2nc3ccccc3c(=O)[nH]2)cc1	0.995	8.6	0.914	·	0.5	·	·
COc1ccc([N+](=O)[O-])cc1N(CC(O)CN1C(=O)NC(C)(C)C1=O)S(=O)(=O)c1ccccc1 (stereo not given)	0.897	1.3	0.987	·	10.3	·	·
O=C(CN1CCN(C(=O)C2COc3ccccc3O2)CC1)Nc1ccccc1 (stereo not given)	0.601	8.9	0.911	·	39.9*	·	-9.0
Cn1cc(C(=O)N2CCN(c3cccc(Cl)c3)CC2)c(=O)c2cc(S(=O)(=O)N3CCOCC3)ccc21	1.02	4.5	0.955	·	-2.3	·	·
CCn1nc(C)c(/C=N\NC(=O)c2ccc3c(c2)OCO3)c1C	1.07	4.7	0.953	4.1	-6.6	1	·
Oc1ccc(/C=N/Nc2ncnc3nc[nH]c23)cc1	1.45	23.3	0.767	·	-44.9	·	·
CCCNS(=O)(=O)c1ccc(CCC(=O)NCc2ccco2)cc1	2.41*	1.0	0.99	6.7	-141.3	0.9	11.0
COC(=O)c1nnn(-c2nonc2N)c1CSc1nc2ccccc2o1	3.27*	6.2	0.938	-0.8	-227.4	1	-0.4
Cc1cccc(N=C2NC(=O)/C(=C/C=C/c3ccco3)S2)c1	·	·	·	33.5	·	0.7	·
CC(C)CC(=O)NC(=S)NNC(=O)c1ccc(NC(=O)C2CCCCC2)cc1	2.25*	-7.7	1.08	-35.8	-125.5	1.4	62.1
CC(=O)CCc1ccc(Oc2nc(-c3cccnc3)nc3ccccc23)cc1	0.641	13.9	0.861	-12.8	35.9*	1.1	42.0
CCN(CC(=O)Nc1cccc(F)c1)Cc1nc2ccccc2c(=O)[nH]1	1.43	-7.4	1.07	-77.6	-42.6	1.8	·
COc1ccc(NC(=O)CN2C(=O)NC(C)(c3ccccc3)C2=O)cc1Cl (stereo not given)	0.968	0.5	0.995	·	3.2	·	·
COc1ccc(C(=O)NC(=S)Nc2nc(-c3ccc(OC)c(Br)c3)cs2)cc1Br	0.62	16.0	0.84	·	38.0*	·	1.2
COc1cccc(CNC(=O)C2CCCN(C(=O)c3ccc(Cl)cc3)C2)c1 (stereo not given)	1	-8.3	1.08	·	-0.5	·	·
O=c1/c(=C\c2ccc(O)cc2)sc2n1C(c1ccccc1)C(c1ccccc1)=NN=2 (stereo not given)	0.628	29.2	0.708	34.3	37.2*	0.7	-34.2
Cc1ccc(OCCNS(=O)(=O)c2ccc(N3CCCC3=O)cc2)cc1C	1.08	7.5	0.925	-1.9	-7.8	1	·
CCn1nc(NS(=O)(=O)c2ccccc2)c2cc3cc(C)ccc3nc21	1.09	5.2	0.948	·	-8.7	·	·
CCN(CC)C(=O)Cc1cc(C(=O)O)c2ccccc2n1	2.03*	-8.5	1.08	-6.8	-102.6	1.1	-0.5
c1ccc2[nH]c(CCCCc3nc4ccccc4[nH]3)nc2c1	1.43	-5.6	1.06	·	-42.8	·	·

Screening data deposited in PubChem by Sanford-Burnham Center for Chemical Genomics.
